Reference: ChEMBL document CHEMBL1212892, “Tirucallane-type alkaloids from the bark of Dysoxylum laxiracemosum” (J Nat Prod, 2010)

Key:
Assay type in all cases: functional, cell-based
[1] = test system: MCF7; assay: Cytotoxicity against human MCF7 cells after 48 hrs by MTT assay; settings: MCF7, 48 h
Summary of the method: (§1)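 Cells grown in RPMI-1640 or DMEM with 10% FBS, 37 °C, 5% CO2. Adherent cells seeded at 1 × 10^5 cells/mL and left 12 h to attach before dosing; suspension cells seeded just before dosing. Compound at 0.0625, 0.32, 1.6, 8 and 40 µM in triplicate for 48 h, cisplatin positive control. Viability by MTT; IC50 by Reed and Muench method.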

[2] = test system: SW480; assay: Cytotoxicity against human SW480 cells after 48 hrs by MTT assay; settings: SW480, 48 h; summary of the method: as §1
[3] = test system: HL-60; assay: Cytotoxicity against human HL60 cells after 48 hrs by MTT assay; settings: HL-60, 48 h; summary of the method: as §1
[4] = test system: A549; assay: Cytotoxicity against human A549 cells after 48 hrs by MTT assay; settings: A549, 48 h; summary of the method: as §1
[5] = test system: SMMC-7721; assay: Cytotoxicity against human SMMC7721 cells after 48 hrs by MTT assay; settings: SMMC-7721, 48 h; summary of the method: as §1

| SMILES | IC50 [1] [µM] | IC50 [2] [µM] | IC50 [3] [µM] | IC50 [4] [µM] | IC50 [5] [µM] |
| --- | --- | --- | --- | --- | --- |
| CC(C)C(=O)c1cc([C@@H]2CC[C@]3(C)C4=CCC5C(C)(C)[C@H](O)CC[C@]5(C)[C@H]4CC[C@@]23C)c[nH]1 (stereo partly drawn) [LAXIRACEMOSIN A] | 16.8 | 7.2 | 3.1 | 5.4 | 9.5 |
| CC(C)C(=O)c1cc([C@@H]2CC[C@]3(C)C4=CCC5C(C)(C)C(=O)CC[C@]5(C)[C@H]4CC[C@@]23C)c[nH]1 (stereo partly drawn) [LAXIRACEMOSIN B] | > 20 | > 20 | 12.8 | 13.4 | 19 |
| CC(C)(O)C(=O)c1cc([C@@H]2CC[C@]3(C)C4=CCC5C(C)(C)[C@H](O)CC[C@]5(C)[C@H]4CC[C@@]23C)c[nH]1 (stereo partly drawn) [LAXIRACEMOSIN D] | > 20 | > 20 | 6.8 | > 20 | > 20 |
| C=C(C)C(=O)c1cc([C@@H]2CC[C@]3(C)C4=CCC5C(C)(C)[C@H](O)CC[C@]5(C)[C@H]4CC[C@@]23C)c[nH]1 (stereo partly drawn) [LAXIRACEMOSIN E] | 5.1 | 3.7 | 1.5 | 3.7 | 2.7 |
| CC1(C)C2CC=C3[C@H](CC[C@@]4(C)[C@H](c5c[nH]c(C=O)c5)CC[C@]34C)[C@@]2(C)CC[C@H]1O (stereo partly drawn) [LAXIRACEMOSIN F] | > 20 | > 20 | 15.7 | > 20 | 15.6 |
